Assay results from ChEMBL document CHEMBL5532703, “A new class of 7-deazaguanine agents targeting autoimmune diseases: dramatic reduction of synovial fibroblast IL-6 production from human rheumatoid arthritis patients and improved performance against murine experimental autoimmune encephalomyelitis” (RSC Med Chem, 2024).
The source made the active and inactive calls. The rule behind the calls is not given here.

Tests used:
Mus musculus [1] = assay: Anti-inflammatory activity in complete Freund's adjuvant/MOG (35 to 55 residues)/pertussis toxin-induced experimental autoimmune encephalomyelitis C57BL/6 mouse model assessed as decrease in disease progression at 16 mg/kg,ip administration observed after 2 days; type: functional, organism-based; settings: time 2.0 day
Procedure, shortened: (§1)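 Female C57BL/6 mice, 10–12 weeks old and about 20 g, with EAE induced by s.c. CFA/MOG plus i.p. pertussis toxin on days 0 and 2. Mice entered the study at clinical score 1.5–2, which was day 0, and were randomised. Each received 200 µL i.p. daily for 7 days of 4 mM compound (equimolar dosing) in 4% DMSO/PBS, made fresh. Vehicle controls were used, n = 4–5, with clinical scores recorded daily post treatment.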

Synovial fibroblasts [2] = assay: Anti-inflammatory activity in human Synovial fibroblasts derived from rheumatoid arthritis patient assessed as reduction in TNF-alpha induced IL-6 production at 200 uM measured after 72 hrs by ELISA; type: functional, cell-based
Procedure, shortened: (§2)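 Synovial fibroblasts came from collagenase-digested (1 mg/mL, 4 h, 37 °C) RA patient biopsies, grown in RPMI-1640 with 10% FCS and used at passages 3–8. Cultures were stimulated with TNFα (10 ng/mL) while exposed to compound, with medium and compound renewed at 24 h. Supernatants were collected at 72 h for IL-6 ELISA, relative to a 4% DMSO/PBS vehicle control.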

Mus musculus [3] = assay: Anti-inflammatory activity in complete Freund's adjuvant/MOG (35 to 55 residues)/pertussis toxin-induced experimental autoimmune encephalomyelitis C57BL/6 mouse model assessed as decrease in disease progression at 15 mg/kg,ip administration observed after 7 days; type: functional, organism-based; settings: time 7.0 day; procedure, shortened: as §1
Mus musculus [4] = assay: Anti-inflammatory activity in complete Freund's adjuvant/MOG (35 to 55 residues)/pertussis toxin-induced experimental autoimmune encephalomyelitis C57BL/6 mouse model assessed as decrease in disease progression at 15 mg/kg,ip administration observed after 1 day; type: functional, organism-based; procedure, shortened: as §1
Mus musculus [5] = assay: Anti-inflammatory activity in complete Freund's adjuvant/MOG (35 to 55 residues)/pertussis toxin-induced experimental autoimmune encephalomyelitis C57BL/6 mouse model assessed as decrease in disease progression at 15 mg/kg,ip administration observed after 3 days; type: functional, organism-based; settings: time 3.0 day; procedure, shortened: as §1
Synovial fibroblasts [6] = assay: Anti-inflammatory activity in human Synovial fibroblasts derived from rheumatoid arthritis patient assessed as reduction in TNF-alpha induced IL-6 production measured after 72 hrs by ELISA; type: functional, cell-based; procedure, shortened: as §2
Mus musculus [7] = assay: Anti-inflammatory activity in complete Freund's adjuvant/MOG (35 to 55 residues)/pertussis toxin-induced experimental autoimmune encephalomyelitis C57BL/6 mouse model assessed as decrease in disease progression at ip administration observed after 4 days; type: functional, organism-based; settings: time 4.0 day
Procedure, shortened: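 EAE in female C57BL/6 mice, induced with CFA/MOG s.c. and pertussis toxin i.p. Mice were enrolled at clinical score 1.5–2 and randomised, then dosed i.p. daily with compound diluted to 4 mM in 4% DMSO/PBS, 200 µL per mouse. This was a 4-day study, n = 5, with 4% DMSO/PBS vehicle controls. Clinical score was tracked daily after treatment started.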

Mus musculus [8] = assay: Anti-inflammatory activity in complete Freund's adjuvant/MOG (35 to 55 residues)/pertussis toxin-induced experimental autoimmune encephalomyelitis C57BL/6 mouse model assessed as decrease in disease progression at 16 mg/kg,ip administration observed after 1 day; type: functional, organism-based; procedure, shortened: as §1
Mus musculus [9] = assay: Anti-inflammatory activity in complete Freund's adjuvant/MOG (35 to 55 residues)/pertussis toxin-induced experimental autoimmune encephalomyelitis C57BL/6 mouse model assessed as decrease in disease progression at 9 mg/kg,ip administration observed after 7 days; type: functional, organism-based; settings: time 7.0 day; procedure, shortened: as §1
Mus musculus [10] = assay: Anti-inflammatory activity in complete Freund's adjuvant/MOG (35 to 55 residues)/pertussis toxin-induced experimental autoimmune encephalomyelitis C57BL/6 mouse model assessed as decrease in disease progression at 9 mg/kg,ip administration observed after 3 days; type: functional, organism-based; settings: time 3.0 day; procedure, shortened: as §1

In the case of CC(C)(CCNCc1c[nH]c2nc(N)[nH]c(=O)c12)c1ccccc1, the Activity (Mus musculus [1]) is reported as “Active” and the Activity (Synovial fibroblasts [2]) is reported as “Active”.
In the case of Nc1nc2[nH]cc(CNCCC(c3ccccc3)c3ccccc3)c2c(=O)[nH]1, the Activity (Synovial fibroblasts [2]) is reported as “Active”.
With Nc1nc2[nH]cc(CNCCCc3ccccc3)c2c(=O)[nH]1 the Activity (Mus musculus [3]) was “Active”, the Activity (Mus musculus [4]) was “Active” and the Activity (Mus musculus [5]) was “Active”. For the same compound, the Activity (Synovial fibroblasts [6]) was “Dose-Dependent Effect”.
C[C@H](CCNCc1c[nH]c2nc(N)[nH]c(=O)c12)c1ccccc1 was tested, and the Activity (Synovial fibroblasts [2]) was “inactive”.
For Nc1nc2[nH]cc(/C=N/OCc3ccccc3)c2c(=O)[nH]1, the Activity (Synovial fibroblasts [2]) was “Active”.
With Nc1nc2[nH]cc(CNCCC3(c4ccccc4)SCCS3)c2c(=O)[nH]1 the Activity (Synovial fibroblasts [2]) was “inactive”.
For Nc1nc2[nH]cc(CNCCCc3ccsc3)c2c(=O)[nH]1, the Activity (Synovial fibroblasts [2]) was “Active”.
With Nc1nc2[nH]cc(CNOCCc3ccccc3)c2c(=O)[nH]1 the Activity (Mus musculus [7]) was “Active” and the Activity (Synovial fibroblasts [2]) was “Active”.
Nc1nc2[nH]cc(CNCC[C@H](O)c3ccccc3)c2c(=O)[nH]1 was tested, and the Activity (Synovial fibroblasts [2]) was “Active”.
Nc1nc2[nH]cc(CNCCC(=O)c3ccccc3)c2c(=O)[nH]1 was tested, and the Activity (Mus musculus [8]) was “Active” and the Activity (Synovial fibroblasts [2]) was “Active”.
In the case of Nc1nc2[nH]cc(/C=N/O)c2c(=O)[nH]1, the Activity (Mus musculus [9]) is reported as “Active” and the Activity (Synovial fibroblasts [2]) is reported as “Active”.
For Nc1nc2[nH]cc(CNCCNc3ccccc3)c2c(=O)[nH]1, the Activity (Synovial fibroblasts [2]) was “Active”.
CCC(CC)(CCNCc1c[nH]c2nc(N)[nH]c(=O)c12)c1ccccc1 was tested, and the Activity (Synovial fibroblasts [2]) was “Active”.
In the case of CO/N=C/c1c[nH]c2nc(N)[nH]c(=O)c12, the Activity (Mus musculus [9]) is reported as “inactive”, the Activity (Synovial fibroblasts [2]) is reported as “Active” and the Activity (Mus musculus [10]) is reported as “Active”.
CC(CCNCc1c[nH]c2nc(N)[nH]c(=O)c12)c1ccccc1 (stereo unspecified) was tested, and the Activity (Synovial fibroblasts [2]) was “Active”.
Nc1nc2[nH]cc(CNCCC3(c4ccccc4)CC3)c2c(=O)[nH]1 was tested, and the Activity (Synovial fibroblasts [2]) was “Active”.
With Nc1nc2[nH]cc(CNCC[C@@H](O)c3ccccc3)c2c(=O)[nH]1 the Activity (Synovial fibroblasts [2]) was “Active”.
